ChEMBL document CHEMBL3758084, “Pyrazole antagonists of the CB1 receptor with reduced brain penetration” (Bioorg Med Chem, 2016)
pEC50, pKi: −log10 of the molar value.

Key:
Cannabinoid receptor 2 = Cannabinoid receptor 2 (Homo sapiens, UniProt P34972); experiment: Displacement of [3H]CP55940 from human CB2 receptor expressed in CHO cell membranes
MDCK = experiment: Permeability across apical to basolateral side of MDCK cell BBB penetration model expressing human mdr1 at 10 uM incubated for 1 hr by mass spectrometric analysis; format: ADME, cell-based, Canis lupus familiaris; details: dog
In short: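 MDCK cells transfected with human MDR1 grown 4 days to confluence on Transwell-type filters in DMEM/F12 with 10% FBS and antibiotics. Compound added apically at 10 µM in HBSS with 25 mM glucose, HEPES pH 7.4; 1 h at 37 °C; apical and basal samples quantified by LC–MS/MS (MRM); percent apical-to-basal transport.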

Liver = experiment: Stability of compound in human liver S9 fractions assessed as compound remaining at 10 uM incubated for 60 mins by mass spectrometric analysis; format: ADME, subcellular, Liver S9 fraction; details: s9, 1 h
In short: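 Mixed-gender pooled human hepatic S9 at 1 mg/mL; compound at 10 µM final in 50 mM potassium phosphate pH 7.4, 3 mM MgCl2 with NADPH regenerating system (1 mM NADP, 5 mM glucose-6-phosphate, 1 unit/mL G6PDH); triplicates, 60 min; quenched with 3 volumes acetonitrile; LC–MS quantified against matrix standard curves; percent parent remaining.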

[1] = Permeability of compound across apical to basal compartment in PBS at pH 5.5 at 10 uM after 4 hrs by PAMPA; format: ADME; details: pH 5.5, 4 h
In short: (§1)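 PAMPA kit per manufacturer; compound at 10 µM final added to the apical compartment in PBS at pH 5.5 or 7.4; incubated 4 h at room temperature; both compartments sampled and measured by LC–MS; percent apical-to-basal transport, mean of 3.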

[2] = Permeability of compound across apical to basal compartment in PBS at pH 7.4 at 10 uM after 4 hrs by PAMPA; format: ADME; details: pH 7.4, 4 h; in short: as §1
Cannabinoid receptor 1 [3] = biological target: T1, Cannabinoid receptor 1 (Homo sapiens, UniProt P21554); experiment: Displacement of [3H]CP55940 from human CB1 receptor expressed in CHO cell membranes; format: cell-based
T1 sequence (P21554 whole entry): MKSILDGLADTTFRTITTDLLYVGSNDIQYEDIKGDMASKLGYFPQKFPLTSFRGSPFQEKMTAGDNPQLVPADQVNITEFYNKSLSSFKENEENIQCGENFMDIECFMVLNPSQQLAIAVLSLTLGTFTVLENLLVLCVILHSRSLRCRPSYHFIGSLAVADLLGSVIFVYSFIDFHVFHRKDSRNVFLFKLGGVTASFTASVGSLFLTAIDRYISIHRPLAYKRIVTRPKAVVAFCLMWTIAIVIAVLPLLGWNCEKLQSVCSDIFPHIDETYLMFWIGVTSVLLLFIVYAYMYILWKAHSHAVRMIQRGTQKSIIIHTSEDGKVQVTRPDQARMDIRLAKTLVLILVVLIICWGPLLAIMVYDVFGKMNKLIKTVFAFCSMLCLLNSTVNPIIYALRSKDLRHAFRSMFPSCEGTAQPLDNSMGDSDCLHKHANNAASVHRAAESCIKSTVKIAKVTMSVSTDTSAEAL

[4] = Ratio of drug level in Sprague-Dawley rat brain to plasma at 10 mg/kg, ip; format: ADME, organism-based; details: read-out: BPR
Homo sapiens = species: Homo sapiens; experiment: Selectivity ratio of Ki for human CB2 receptor to Ki for human CB1 receptor
In short: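 Ki values from displacement of [³H]CP55940 in membranes of CHO cells overexpressing human CB1 or human CB2; ratio taken as Ki(CB2)/Ki(CB1). Binding was run only on compounds with apparent Ke <50 nM in the CB1 calcium assay.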

[5] = Ratio of drug level in Sprague-Dawley rat brain to plasma at 10 mg/kg, po after 4 hrs by LC-MS/MS analysis; format: ADME, organism-based
In short: (§2)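 Male Sprague Dawley rats (10 weeks on arrival, acclimated; 12 weeks at dosing, n=3) given a single oral gavage bolus of 10 mg/kg in 90% corn oil/10% DMSO. Sacrificed 4 h post-dose; brain and plasma collected; parent compound quantified by LC–MS/MS; mean and SD reported.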

[6] = Drug uptake in Sprague-Dawley rat brain at 10 mg/kg, po after 4 hrs by LC-MS/MS analysis; format: ADME, organism-based; details: read-out: Drug uptake; in short: as §2
Cannabinoid receptor 1 [7] = biological target: T1, Cannabinoid receptor 1; experiment: Inverse agonist activity at human CB1 receptor expressed in CHO cells assessed as increase in intracellular calcium mobilization after 90 secs by Calcein-4 AM-staining based FLIPR assay; format: functional, cell-based
[8] = Plasma concentration in Sprague-Dawley rat at 10 mg/kg, po after 4 hrs by LC-MS/MS analysis; format: ADME, organism-based; in short: as §2
Cannabinoid receptor 1 [9] = biological target: T1, Cannabinoid receptor 1; details: CHO-K1

Chain of Cannabinoid receptor 2 (P34972 whole entry): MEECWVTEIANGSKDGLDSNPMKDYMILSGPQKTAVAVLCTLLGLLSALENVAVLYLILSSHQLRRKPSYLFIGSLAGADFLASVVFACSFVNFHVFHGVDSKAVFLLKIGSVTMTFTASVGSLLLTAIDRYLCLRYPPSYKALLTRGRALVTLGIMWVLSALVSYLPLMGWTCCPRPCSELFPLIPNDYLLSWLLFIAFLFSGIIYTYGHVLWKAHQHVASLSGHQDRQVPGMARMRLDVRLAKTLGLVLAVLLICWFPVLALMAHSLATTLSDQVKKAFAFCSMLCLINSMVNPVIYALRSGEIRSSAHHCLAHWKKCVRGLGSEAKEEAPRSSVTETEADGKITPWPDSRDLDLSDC

Row | Structure (SMILES) | pKi (Cannabinoid receptor 2) | permeability (MDCK) [%] | Stability (Liver) [%] | permeability [1] [%] | permeability [2] [%] | pKi (Cannabinoid receptor 1 [3]) | Kp [4] | Ratio Ki (Homo sapiens) | BPR [5] [%] | concentration at 4 h [6] [ng/g] | pEC50 (Cannabinoid receptor 1 [7]) | concentration at 4 h [8] [ng/mL] | Ke (Cannabinoid receptor 1 [9]) [nM]
1 | Cc1c(C(=O)NC2CCN(S(=O)(=O)c3ccccc3)CC2)nn(-c2ccc(Cl)cc2Cl)c1-c1ccc(Cl)cc1 | < 4.70 | < 1 | > 90 | 0.03 | 0.1 | 7.37 | – | – | – | – | – | – | –
2 | Cc1c(C(=O)N2CCC(NC(=O)NC(C)(C)C)(c3ccccc3)CC2)nn(-c2ccc(Cl)cc2Cl)c1-c1ccc(Cl)cc1 | – | – | – | – | – | – | < 0.04 | – | – | – | – | – | –
3 | Cc1c(C(=O)NC2CCN(S(=O)(=O)CCC(F)(F)F)CC2)nn(-c2ccc(Cl)cc2Cl)c1-c1ccc(Cl)cc1 | 5.33 | < 1 | > 90 | 0.1 | 0.1 | 8.02 | – | 492 | – | – | – | – | –
4 | CCCCC(=O)N1CCC(NC(=O)c2nn(-c3ccc(Cl)cc3Cl)c(-c3ccc(Cl)cc3)c2C)CC1 | 5.75 | < 1 | 72 | 1.1 | 1.8 | 7.84 | – | 123 | – | – | – | – | –
5 | Cc1c(C(=O)NC2CCN(C(=O)C3CCCC3)CC2)nn(-c2ccc(Cl)cc2Cl)c1-c1ccc(Cl)cc1 | 5.60 | < 1 | 62 | 0.2 | 0.2 | 8.04 | – | 271 | – | – | – | – | –
6 | Cc1c(C(=O)NC2CCN(S(=O)(=O)CC(C)C)CC2)nn(-c2ccc(Cl)cc2Cl)c1-c1ccc(Cl)cc1 | 5.21 | < 1 | > 90 | 0.1 | 0.2 | 7.36 | – | 143 | – | – | – | – | –
7 | CCS(=O)(=O)N1CCC(NC(=O)c2nn(-c3ccc(Cl)cc3Cl)c(-c3ccc(Cl)cc3)c2C)CC1 | 5.36 | < 1 | 68 | 0.1 | 0.05 | 7.35 | – | 99 | – | – | – | – | –
8 | Cc1c(C(=O)NC2CCN(C(=O)OC(C)C)CC2)nn(-c2ccc(Cl)cc2Cl)c1-c1ccc(Cl)cc1 | 5.71 | < 1 | 82 | 0 | 0.1 | 8.19 | – | 301 | – | – | – | – | –
9 | Cc1c(C(=O)NC2CCN(C(=O)CC(C)C)CC2)nn(-c2ccc(Cl)cc2Cl)c1-c1ccc(Cl)cc1 | 5.74 | 1 | 72 | 3.3 | 3.6 | 7.54 | – | 63 | – | – | – | – | –
10 | Cc1c(C(=O)NC2CCN(C(=O)C(F)(F)F)CC2)nn(-c2ccc(Cl)cc2Cl)c1-c1ccc(Cl)cc1 | 5.98 | < 1 | 74 | 0.4 | 0.2 | 8.72 | – | 548 | – | – | – | – | –
11 | CCCOC(=O)N1CCC(NC(=O)c2nn(-c3ccc(Cl)cc3Cl)c(-c3ccc(Cl)cc3)c2C)CC1 | 5.81 | < 1 | 66 | 1.4 | 1.9 | 8.05 | – | 175 | 15 | 69 | 7.70 | 455 | –
12 | CCCCOC(=O)N1CCC(NC(=O)c2nn(-c3ccc(Cl)cc3Cl)c(-c3ccc(Cl)cc3)c2C)CC1 | – | – | – | – | – | – | – | – | – | – | – | – | 88
13 | Cn1c(=O)c2c(ncn2C)n(C)c1=O [CAFFEINE] | – | 80 | – | – | – | – | – | – | – | – | – | – | –
14 | Cc1c(C(=O)NC2CCN(C(=O)c3ccccc3)CC2)nn(-c2ccc(Cl)cc2Cl)c1-c1ccc(Cl)cc1 | 5.76 | < 1 | > 90 | 0.3 | 0.2 | 8.12 | – | 230 | – | – | – | – | –
15 | Cc1c(C(=O)NC2CCN(C(=O)OC(C)(C)C)CC2)nn(-c2ccc(Cl)cc2Cl)c1-c1ccc(Cl)cc1 | – | – | – | – | – | – | < 0.04 | – | – | – | – | – | –
